How the values were obtained:
Mus musculus [1] = experiment: Effect on shank3-/- mouse model of autism spectrum disorder assessed as time taken for duration of self grooming at 5 mg/kg, ip after 30 mins under 40 lux lighting (reference value: 224 +/- 47.4 sec); assay type: functional; conditions: 0.5 h
[2] = Half life in ICR mouse plasma at 1 mg/kg, iv measured upto 8 hrs by LC-MS/MS; assay type: ADME, organism-based
How it was run: (§1)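 Male ICR mice, 7–8 weeks, 30 ± 5 g; single dose 1 mg/kg iv or 10 mg/kg ip (n = 4 each). Carotid artery blood at 0, 0.08 (iv only), 0.25, 0.5, 1, 2, 4, 6, 8 h. Plasma precipitated with acetonitrile containing internal standard, quantified by LC–MS/MS. Parameters by non-compartmental analysis; AUClast by trapezoidal rule; values mean ± SD.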

CYP2C9 = CYP2C9 (Homo sapiens, UniProt P11712); experiment: Inhibition of CYP2C9 in human liver microsomes assessed as remaining activity at 10 uM using diclofenac as substrate preincubated for 5 mins followed by addition of NADPH generating system and incubated for 15 mins by LC/MS relative to control; assay type: ADME; conditions: probe diclofenac, time 20 min, read-out: Activity
Sequence of CYP2C9 (P11712 whole entry): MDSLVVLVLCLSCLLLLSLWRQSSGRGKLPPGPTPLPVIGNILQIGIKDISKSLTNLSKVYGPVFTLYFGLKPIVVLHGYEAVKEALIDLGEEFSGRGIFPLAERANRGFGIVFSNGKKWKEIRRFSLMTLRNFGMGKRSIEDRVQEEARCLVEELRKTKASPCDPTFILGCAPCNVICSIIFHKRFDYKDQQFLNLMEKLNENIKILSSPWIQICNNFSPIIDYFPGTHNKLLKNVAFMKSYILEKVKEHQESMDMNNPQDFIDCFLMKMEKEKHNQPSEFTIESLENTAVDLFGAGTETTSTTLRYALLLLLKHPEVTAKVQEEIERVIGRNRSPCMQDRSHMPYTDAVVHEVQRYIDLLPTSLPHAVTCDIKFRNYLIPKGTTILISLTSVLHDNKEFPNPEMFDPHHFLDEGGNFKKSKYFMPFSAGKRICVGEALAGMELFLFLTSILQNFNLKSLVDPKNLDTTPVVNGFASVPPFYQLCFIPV
How it was run: (§2)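 Human liver microsomes (0.25 mg/mL) in 0.1 M phosphate pH 7.4 with a five-substrate cocktail: phenacetin 50 μM, diclofenac 10 μM, S-mephenytoin 100 μM, dextromethorphan 5 μM, midazolam 2.5 μM. Compound at 0 (control) or 10 μM. Preincubated 5 min at 37 °C, NADPH-generating system added, 15 min at 37 °C. Stopped with acetonitrile plus internal standard; substrate metabolites measured by LC/MS.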

[3] = molecular target: 5-hydroxytryptamine receptor 2A (Homo sapiens, UniProt P28223); experiment: Binding affinity to 5-HT2AR (unknown origin)
Sequence of 5-hydroxytryptamine receptor 2A (P28223 whole entry): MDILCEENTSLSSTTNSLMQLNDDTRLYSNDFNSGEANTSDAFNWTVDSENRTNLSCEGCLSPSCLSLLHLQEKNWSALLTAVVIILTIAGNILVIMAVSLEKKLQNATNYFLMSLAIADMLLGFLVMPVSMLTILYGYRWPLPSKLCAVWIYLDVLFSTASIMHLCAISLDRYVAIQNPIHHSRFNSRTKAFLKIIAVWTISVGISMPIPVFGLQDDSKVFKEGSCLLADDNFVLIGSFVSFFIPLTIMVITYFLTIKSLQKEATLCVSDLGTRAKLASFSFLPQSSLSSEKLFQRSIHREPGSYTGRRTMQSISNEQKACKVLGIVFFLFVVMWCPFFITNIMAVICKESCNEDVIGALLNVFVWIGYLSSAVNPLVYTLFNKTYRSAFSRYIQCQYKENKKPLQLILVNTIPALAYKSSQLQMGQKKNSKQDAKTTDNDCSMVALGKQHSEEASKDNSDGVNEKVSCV
How it was run: (§3)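 Run by the NIMH Psychoactive Drug Screening Program as competition radioligand binding on crude membranes of cells expressing the recombinant receptor. Eleven dilutions (0.05 nM–50 μM, prepared at 5× assay concentration) were made in 50 mM Tris-HCl, 10 mM MgCl₂, 1 mM EDTA, pH 7.4. Incubation was 1.5 h at rt in the dark, followed by GF/B filtration (0.3% PEI) and scintillation counting. IC₅₀ was converted to Ki; at least triplicate.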

[4] = molecular target: 5-hydroxytryptamine receptor 2B (Homo sapiens, UniProt P41595); experiment: Binding affinity to 5-HT2BR (unknown origin); how it was run: as §3
Sequence of 5-hydroxytryptamine receptor 2B (P41595 whole entry): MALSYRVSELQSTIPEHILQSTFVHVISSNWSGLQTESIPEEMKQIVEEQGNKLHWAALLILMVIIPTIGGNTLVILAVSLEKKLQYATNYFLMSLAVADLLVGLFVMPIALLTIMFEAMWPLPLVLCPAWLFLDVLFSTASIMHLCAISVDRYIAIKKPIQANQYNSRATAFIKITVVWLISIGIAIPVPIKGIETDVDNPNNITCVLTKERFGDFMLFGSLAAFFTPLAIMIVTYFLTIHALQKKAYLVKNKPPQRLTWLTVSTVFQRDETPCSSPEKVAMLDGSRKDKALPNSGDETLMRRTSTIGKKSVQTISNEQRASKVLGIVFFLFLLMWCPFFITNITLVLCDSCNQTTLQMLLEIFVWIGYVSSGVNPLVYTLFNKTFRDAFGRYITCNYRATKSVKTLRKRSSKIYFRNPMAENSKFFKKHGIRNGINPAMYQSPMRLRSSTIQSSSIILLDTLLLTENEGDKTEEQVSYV

[5] = molecular target: 5-hydroxytryptamine receptor 1B (Homo sapiens, UniProt P28222); experiment: Binding affinity to 5-HT1BR (unknown origin); how it was run: as §3
Sequence of 5-hydroxytryptamine receptor 1B (P28222 whole entry): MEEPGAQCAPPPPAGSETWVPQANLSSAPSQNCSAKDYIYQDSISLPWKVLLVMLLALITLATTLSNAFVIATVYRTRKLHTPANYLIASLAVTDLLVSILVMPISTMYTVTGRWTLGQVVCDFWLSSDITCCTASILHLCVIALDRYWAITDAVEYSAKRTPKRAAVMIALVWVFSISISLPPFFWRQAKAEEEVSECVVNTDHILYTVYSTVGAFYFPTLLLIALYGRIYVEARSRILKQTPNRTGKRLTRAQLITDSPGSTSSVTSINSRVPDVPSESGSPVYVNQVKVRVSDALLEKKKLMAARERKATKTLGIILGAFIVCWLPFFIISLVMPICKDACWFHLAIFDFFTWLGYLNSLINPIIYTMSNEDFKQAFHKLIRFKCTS

[6] = Tmax in ICR mouse plasma at 10 mg/kg, ip measured upto 8 hrs by LC-MS/MS analysis; assay type: ADME, organism-based; how it was run: as §1
[7] = Cmax in ICR mouse plasma at 10 mg/kg, ip measured upto 8 hrs by LC-MS/MS analysis; assay type: ADME, organism-based; parameters: route intraperitoneal, dose 10 mg/kg, time <=8; how it was run: as §1
[8] = AUClast in ICR mouse plasma at 1 mg/kg, iv measured upto 8 hrs by LC-MS/MS analysis; assay type: ADME, organism-based; parameters: route intravenous, dose 1 mg/kg, time <=8; how it was run: as §1
[9] = Stability of compound in human liver microsomes assessed as compound remaining at 1 uM preincubated for 5 mins followed by addition of NADPH generating system and incubated for 30 mins by LC/MS relative to control; assay type: ADME, Microsome; conditions: time 35 min, read-out: Stability
How it was run: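 Human liver microsomes (0.5 mg/mL) in 0.1 M phosphate pH 7.4 with compound at 1 μM. Preincubated 5 min at 37 °C, then NADPH-generating system added and incubated 30 min at 37 °C. Quenched with acetonitrile containing internal standard, centrifuged, and supernatant analysed by LC/MS as percent compound remaining; verapamil as reference.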

CYP2D6 = CYP2D6 (Homo sapiens, UniProt P10635); experiment: Inhibition of CYP2D6 in human liver microsomes assessed as remaining activity at 10 uM using dextromethorphan as substrate preincubated for 5 mins followed by addition of NADPH generating system and incubated for 15 mins by LC/MS relative to control; assay type: ADME; conditions: probe dextromethorphan, time 20 min, read-out: Activity; how it was run: as §2
Sequence of CYP2D6 (P10635 whole entry): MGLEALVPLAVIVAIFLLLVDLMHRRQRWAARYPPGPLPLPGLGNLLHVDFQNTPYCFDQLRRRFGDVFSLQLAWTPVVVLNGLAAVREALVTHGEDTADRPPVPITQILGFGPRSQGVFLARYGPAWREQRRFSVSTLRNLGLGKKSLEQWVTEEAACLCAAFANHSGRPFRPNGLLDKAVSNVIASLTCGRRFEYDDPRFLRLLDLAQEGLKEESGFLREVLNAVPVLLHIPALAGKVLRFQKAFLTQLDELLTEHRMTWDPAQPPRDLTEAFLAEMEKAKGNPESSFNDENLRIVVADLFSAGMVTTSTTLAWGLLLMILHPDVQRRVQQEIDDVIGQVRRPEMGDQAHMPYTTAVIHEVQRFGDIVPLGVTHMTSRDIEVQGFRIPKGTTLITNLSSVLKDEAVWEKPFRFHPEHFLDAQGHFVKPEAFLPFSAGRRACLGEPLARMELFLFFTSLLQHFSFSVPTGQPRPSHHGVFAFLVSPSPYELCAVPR

[10] = molecular target: 5-hydroxytryptamine receptor 6 (Homo sapiens, UniProt P50406); experiment: Binding affinity to 5-HT6R (unknown origin); how it was run: as §3
Sequence of 5-hydroxytryptamine receptor 6 (P50406 whole entry): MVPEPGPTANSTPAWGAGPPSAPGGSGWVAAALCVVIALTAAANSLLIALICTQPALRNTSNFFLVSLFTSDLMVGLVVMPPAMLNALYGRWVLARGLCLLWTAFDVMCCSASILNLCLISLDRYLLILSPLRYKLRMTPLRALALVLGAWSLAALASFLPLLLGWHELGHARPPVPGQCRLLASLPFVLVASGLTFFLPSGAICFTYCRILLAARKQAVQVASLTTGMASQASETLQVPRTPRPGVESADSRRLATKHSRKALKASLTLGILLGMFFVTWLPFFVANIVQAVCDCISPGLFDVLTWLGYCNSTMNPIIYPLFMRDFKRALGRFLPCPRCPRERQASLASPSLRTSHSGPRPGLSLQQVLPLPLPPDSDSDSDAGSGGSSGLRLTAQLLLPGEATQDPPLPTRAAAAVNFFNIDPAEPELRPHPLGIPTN

[11] = Clearance in ICR mouse plasma at 1 mg/kg, iv measured upto 8 hrs by LC-MS/MS analysis; assay type: ADME, organism-based; how it was run: as §1
Mus musculus [12] = experiment: Effect on wild type mouse assessed as time taken for duration of self grooming at 5 mg/kg, ip pretreated for 10 mins in presence of SB269970 followed by compound addition and measured after 30 mins under 40 lux lighting (reference value: 43.7 +/- 10.8 sec); assay type: functional; conditions: 0.5 h
CYP3A4 = CYP3A4 (Homo sapiens, UniProt P08684); experiment: Inhibition of CYP3A4 in human liver microsomes assessed as remaining activity at 10 uM using midazolam as substrate preincubated for 5 mins followed by addition of NADPH generating system and incubated for 15 mins by LC/MS relative to control; assay type: ADME; conditions: probe midazolam, time 20 min, read-out: Activity; how it was run: as §2
Sequence of CYP3A4 (P08684 whole entry): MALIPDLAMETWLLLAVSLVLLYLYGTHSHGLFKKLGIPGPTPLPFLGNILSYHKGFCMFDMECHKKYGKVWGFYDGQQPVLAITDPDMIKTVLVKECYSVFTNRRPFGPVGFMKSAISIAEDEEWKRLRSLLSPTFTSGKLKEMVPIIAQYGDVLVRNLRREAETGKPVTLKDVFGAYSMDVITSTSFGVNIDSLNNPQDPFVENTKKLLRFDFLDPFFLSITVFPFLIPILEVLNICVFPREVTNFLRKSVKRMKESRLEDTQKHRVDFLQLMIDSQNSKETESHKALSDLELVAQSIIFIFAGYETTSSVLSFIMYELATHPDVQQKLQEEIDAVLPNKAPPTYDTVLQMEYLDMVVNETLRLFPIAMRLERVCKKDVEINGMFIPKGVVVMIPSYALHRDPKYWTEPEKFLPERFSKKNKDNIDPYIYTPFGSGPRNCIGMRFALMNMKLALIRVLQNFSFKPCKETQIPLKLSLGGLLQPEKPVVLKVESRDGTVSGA

Mus musculus [13] = experiment: Effect on shank3-/- mouse model of autism spectrum disorder assessed as time taken for duration of self grooming at 5 mg/kg, ip pretreated for 10 mins in presence of SB269970 followed by compound addition and measured after 30 mins under 40 lux lighting (reference value: 224 +/- 47.4 sec); assay type: functional; conditions: 0.5 h
[14] = molecular target: T1, 5-hydroxytryptamine receptor 1A (Homo sapiens, UniProt P08908); experiment: Binding affinity to 5-HT1AR (unknown origin); how it was run: as §3
T1 sequence (P08908 whole entry): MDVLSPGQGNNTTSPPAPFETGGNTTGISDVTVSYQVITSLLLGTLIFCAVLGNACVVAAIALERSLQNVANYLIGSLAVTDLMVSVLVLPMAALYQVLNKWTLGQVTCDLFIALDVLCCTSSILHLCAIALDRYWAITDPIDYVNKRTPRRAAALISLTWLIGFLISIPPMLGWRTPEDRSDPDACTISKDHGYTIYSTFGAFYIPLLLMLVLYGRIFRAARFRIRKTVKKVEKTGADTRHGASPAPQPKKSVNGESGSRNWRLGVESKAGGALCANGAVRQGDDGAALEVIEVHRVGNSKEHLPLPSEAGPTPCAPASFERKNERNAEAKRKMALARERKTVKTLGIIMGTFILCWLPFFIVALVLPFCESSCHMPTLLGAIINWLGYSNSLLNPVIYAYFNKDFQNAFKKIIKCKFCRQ

[15] = MRTinfinity in ICR mouse plasma at 1 mg/kg, iv measured upto 8 hrs by LC-MS/MS analysis; assay type: ADME, organism-based; how it was run: as §1
Mus musculus [16] = experiment: Effect on wild type mouse assessed as time taken for duration of self grooming at 5 mg/kg, ip after 30 mins under 40 lux lighting (reference value: 43.7 +/- 10.8 sec); assay type: functional; conditions: 0.5 h
[17] = Bioavailability in ICR mouse plasma at 10 mg/kg, ip measured upto 8 hrs by LC-MS/MS analysis; assay type: ADME, organism-based; how it was run: as §1

CCNCCc1ccc(Cl)c(-c2ccccc2OC)c1.Cl
Time (Mus musculus [1]): 553 s | half-life [2]: 30 min | activity at 0.25 h, 10 µM (CYP2C9): > 100% | Ki [3]: 0.52 µM | Ki [4]: 0.13 µM | Ki [5]: 0.58 µM | Tmax [6]: 24 min | Cmax [7]: 348 ng/mL | AUC(0-t) at 8 h [8]: 32.9 ng·h/mL | remaining at 0.5 h, 1 µM [9]: 71.5% | activity at 0.25 h, 10 µM (CYP2D6): 88.7% | Ki [10]: > 10 µM | clearance [11]: 478 mL/min/kg | Time (Mus musculus [12]): 70.8 s | activity at 0.25 h, 10 µM (CYP3A4): 98.5% | Time (Mus musculus [13]): 166 s | Ki [14]: 0.052 µM | MRT inf [15]: 42 min | Time (Mus musculus [16]): 107 s | bioavailability [17]: 134%

From ChEMBL document CHEMBL5038590, “Discovery of G Protein-Biased Ligands against 5-HT7R” (J Med Chem, 2021)
